Results: publication PMC5879004 (Heart rhythm, 2017)
Entries after “also recorded” stand apart in the source; their conditions may differ.

Columns and labels:
[1] = molecular target: purified RyR2 (Ovis aries, UniProt A0ACI6RLQ3); experiment: Single-channel recordings of purified RyR2 in planar lipid bilayers; format: biochemical, sheep
[2] = test system: RyR2 macromolecular complex (sheep cardiac SR); experiment: 3H-Ryanodine binding to cardiac SR vesicles
Summary of the method: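 Sheep cardiac SR vesicles (0.5mg/ml) incubated to equilibrium for 3hrs at 37°C in 20mM HEPES pH 7.4, 250mM KCl, 50µM CaCl2, 2nM 3H-ryanodine plus 13nM unlabeled ryanodine, ± test compound. Non-specific binding (200nM ryanodine, 4mM EGTA) subtracted. Quenched by rapid filtration. Ca2+-dependence run across free Ca2+ levels set with EGTA. Data as mean ± SEM.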

[3] = test system: ventricular myocytes from R176Q mice; experiment: Ca2+ spark frequency; format: cell-based, mouse
Summary of the method: (§1)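 Isolated mouse ventricular myocytes were loaded with Fluo-4-AM (2µM) and stimulated with 100nM isoproterenol to raise spontaneous sparks. Cells were exposed to vehicle or test compound for 2hrs, then sparks were imaged by confocal microscopy and spark frequency computed. For R176Q cells, a 0.5nM–5µM dose series was fitted sigmoidally for IC50 (n=6–10 cells per group, 3 mice).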

[4] = test system: WT myocytes; experiment: Ca2+ spark frequency; format: cell-based, mouse; details: 500nM
Summary of the method: as §1

[5] = test system: ventricular myocytes of WT mice; experiment: Ca2+ transient amplitude induced by 1-Hz field stimulation, WT myocytes; format: cell-based, mouse; details: 500nM, vehicle 2.6 ± 0.2
[6] = test system: R176Q myocytes; experiment: Ca2+ transient amplitude induced by 1-Hz field stimulation, R176Q myocytes; format: cell-based, mouse; details: 500nM, vehicle 2.4 ± 0.1
[7] = test system: R176Q mice; experiment: Inducible VT by extrastimuli pacing after epinephrine and caffeine; format: in vivo, mouse; details: 2.5µg/kg i.p. 15 minutes prior to pacing, vehicle 8 of 11
Summary of the method: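 Adult (2–3-month) R176Q mice under 1.5% isoflurane in 95% O2 had surface ECG and intracardiac electrograms recorded. Epinephrine (2mg/kg) and caffeine (120mg/kg) were given i.p., then extrastimulus pacing tested VT inducibility, with or without i.p. test compound. Incidence was scored as mice with VT per group.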

[8] = test system: R176Q mice; experiment: ECG parameters after injection; format: in vivo, mouse
Summary of the method: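 RyR2-R176Q/+ mice aged 2–3 months were anesthetised with 1.5% isoflurane in 95% O2. Six-lead surface ECG and intracardiac electrograms were recorded simultaneously, at baseline and with or without intraperitoneal test compound.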

[9] = IC50, single-channel, purified RyR2 without CaM, 25µM cis-Ca2+
[10] = −Log([IC50], M), single-channel, purified RyR2 without CaM, 25µM cis-Ca2+

Compound | inhibition of channel activity ([1]; purified RyR2, all concentrations tested (10nM-100µM)) | effect on equilibrium 3H-ryanodine binding ([2]; equilibrium binding, sheep cardiac SR) | IC50 [1, 9] | channel activity at concentrations above 100nM ([1]; purified RyR2 without CaM) | IC50 [1, 10] | reduction of CaSF compared to vehicle ([3]; 500nM) | IC50 ([3]; CaSF inhibition, 2hrs exposure) | effect on CaSF [4] | Ca2+ transient amplitude [5] | Ca2+ transient amplitude [6] | incidence of inducible VT [7] | effect on ECG parameters (RR, HR, PR, QRS, QTc) [8] | IC50 ([1]; IC50, single-channel, purified RyR2 + 100nM CaM) | IC50 ([1]; IC50, single-channel, purified RyR2 + 1μM CaM) | reduction in potency (IC50 higher) vs CaM-free purified RyR2 ([1]; cardiac SR or purified RyR2 supplemented with 100nM or 1µM CaM) | IC50 ([1]; −Log([IC50], M), single-channel, purified RyR2 + 100nM CaM) | IC50 ([1]; −Log([IC50], M), single-channel, purified RyR2 + 1μM CaM) | concentration required for inhibition of equilibrium 3H-ryanodine binding ([2]; equilibrium binding over 3 hours) | shift of the Ca2+-dependence of 3H-ryanodine binding ([2]; therapeutic concentrations)
CCN(CC)CCO [Compound 3, 2-(diethylamino)-ethanol, reference compound] | did not inhibit | no effect |  |  |  |  |  |  |  |  |  |  |  |  |  |  |  |  | 
CCCCNc1ccc(C(=O)O)c(OC)c1 [Compound 2, 4-(butylamino)-2-methoxybenzoic acid] |  |  | 0.00945 µM | completely inhibited | 0.00955 µM |  |  |  |  |  |  |  |  |  |  |  |  |  | 
CCCCNc1ccc(C(=O)OCCN(CC)CC)c(OC)c1 [EL20, 2-(diethylamino)ethyl 4-(butylamino)-2-methoxybenzoate] |  |  | 0.00821 µM | completely inhibited | 0.00813 µM | ~ 70% | 0.0354 µM | did not significantly alter | 2.7 ± 0.2 F/Fo | 2.8 ± 0.3 F/Fo | 1 of 7 and significantly reduced | did not alter any ECG parameters; also recorded: not affected | 1.86 µM | 3.56 µM | 200 to 1000 fold | 1.86 µM | 3.55 µM | > 10 µM | did not shift
